In ChEMBL document CHEMBL4130614, “Synthesis and Bioactivity of Reduced Chalcones Containing Sulfonamide Side Chains” (J Nat Prod, 2018):

Tests used:
[1] = tested on: Mycobacterium tuberculosis; experiment: Antibacterial activity against Mycobacterium tuberculosis H37Rv ATCC 25618 measured at 24 hrs interval by BACTEC radiometric method; format: functional
Procedure, shortened: (§1)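 H37Rv grown in 7H9 with ADC to about 0.16 A600 (one McFarland), inoculated into BACTEC vials and incubated at 37 °C to GI 500 (±50). This primary culture was then dosed with filter-sterilised compound at 10 μM in DMSO (final DMSO 2.5%) and held at 37 °C. Growth was read every 24 h as radiometric CO₂ growth index against controls.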

[2] = tested on: Mycobacterium tuberculosis; experiment: Antibacterial activity against Mycobacterium tuberculosis H37Rv ATCC 25618 assessed as growth inhibition at 10 uM measured at 24 hrs interval by BACTEC radiometric method relative to control; format: functional; conditions: for inhibition of growth at 10 µM: Mycobacterium tuberculosis, H37Rv ATCC 25618, 24 h, read-out: GI; procedure, shortened: as §1
Plasmodium falciparum = experiment: Antiplasmodial activity against chloroquine-sensitive Plasmodium falciparum NF54 by lactate dehydrogenase assay; format: functional, organism-based
Procedure, shortened: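 Asexual erythrocyte-stage P. falciparum kept in continuous in vitro culture (modified Trager–Jensen). Activity quantified by parasite lactate dehydrogenase assay (modified Makler method). Triplicate wells, on one or two separate occasions. IC50 from full dose–response curves by nonlinear curve fitting. Chloroquine run as internal standard to monitor conditions.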

[3] = Mycobacterium tuberculosis, H37Rv ATCC 25618, 24 h, read-out: MIC99

SMILES: NS(=O)(=O)c1ccc(NCc2cc(CCCc3ccccc3)cc(CNc3ccc(S(N)(=O)=O)cc3)c2O)cc1
- MIC99 [1, 3]: > 10 µM
- inhibition of growth at 10 µM [2]: 0%

SMILES: NS(=O)(=O)c1ccc(NCc2ccc(CCCc3ccccc3)cc2O)cc1
- MIC99 [1, 3]: > 10 µM
- inhibition of growth at 10 µM [2]: 14%
- IC50 (Plasmodium falciparum): Not Active

SMILES: Oc1cccc(CCCc2ccccc2)c1
- MIC99 [1, 3]: > 10 µM
- inhibition of growth at 10 µM [2]: 94%
- IC50 (Plasmodium falciparum): Not Active

SMILES: CN(C)Cc1ccc(CCCc2ccccc2)cc1O.Cl
- MIC99 [1]: >10 µM
- growth inhibition (GI) [2]: 36%

SMILES: CN(C)Cc1ccc(CCCc2ccccc2)cc1O
- MIC99 [1, 3]: > 10 µM
- growth inhibition (GI) [2]: 74%

SMILES: CN(C)Cc1cc(CCCc2ccccc2)cc(CN(C)C)c1O.Cl.Cl
- MIC99 [1]: >10 µM
- growth inhibition (GI) [2]: 33%

SMILES: CN(C)Cc1cc(CCCc2ccccc2)cc(CN(C)C)c1O
- MIC99 [1, 3]: > 10 µM
- inhibition of growth at 10 µM [2]: 42%

SMILES: C[C@H]1[C@H](OC(=O)CCC(=O)O)O[C@@H]2O[C@@]3(C)CC[C@H]4[C@H](C)CC[C@@H]1[C@@]24OO3 [ARTESUNATE]
- IC50 (Plasmodium falciparum; Plasmodium falciparum, NF54, read-out: IC50): < 5.2 µM

SMILES: Cc1cc(NS(=O)(=O)c2ccc(N)cc2)no1 [SULFAMETHOXAZOLE]
- IC50 (Plasmodium falciparum): Not Active

SMILES: COc1ncnc(NS(=O)(=O)c2ccc(N)cc2)c1OC [SULFADOXINE]
- IC50 (Plasmodium falciparum): Not Active

SMILES: Oc1ccc(CCCc2ccccc2)cc1
- MIC99 [1, 3]: > 10 µM
- inhibition of growth at 10 µM [2]: 96%

SMILES: Nc1ccc(S(N)(=O)=O)cc1 [SULFANILAMIDE]
- MIC99 [1, 3]: > 10 µM
- inhibition of growth at 10 µM [2]: 0%
- IC50 (Plasmodium falciparum): Not Active
